Results as given in ChEMBL document CHEMBL1156237, “Antiviral activity of benzimidazole derivatives. II. Antiviral activity of 2-phenylbenzimidazole derivatives” (Bioorg Med Chem, 2010).
Calls of active or inactive are those of the source. How the calls were made is not given here.

Experiments:
[1] = test system: Bovine viral diarrhea virus 1; experiment: Antiviral activity against Bovine viral diarrhea virus NADL infected in MDBK cells assessed as protection from virus-induced cytopathogenicity after 3 to 4 days by MTT method; format: functional, organism-based, Bovine viral diarrhea virus 1-NADL
In short: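 Cytopathogenicity protection assay. MDBK cells at 3 × 10^4/well, grown overnight to confluence. Infected with BVDV NADL at m.o.i. 0.01 in MEM-E with 0.5% inactivated FBS, 1 mM Na pyruvate and 1% kanamycin. Serial compound dilutions added after 1 h. After 3–4 days at 37 °C, viability read by MTT; EC50 is the concentration giving 50% protection.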

[2] = Cytotoxicity against african green monkey Vero cells; format: cell-based; details: chlorocebus sabaeus
In short: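 Vero 76 monolayers exposed to serial compound dilutions, run in parallel on the same 24-well plates as the plaque-reduction assays. CC50 is the concentration reducing viability of mock-infected cells by 50%.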

[3] = Cytotoxicity against BHK cells after 48 to 96 hrs by MTT assay; format: cell-based, Mesocricetus auratus; details: hamster
In short: (§1)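 Cell seeding: MDBK at 6 × 10^5 cells/mL in MEM-E with 10% horse serum and 1 mM Na pyruvate; BHK at 1 × 10^6 cells/mL in MEM-E with 10% FBS. Serial compound dilutions, 37 °C, 5% CO2. Viability of mock-infected cells by MTT after 48–96 h; CC50 is the concentration reducing viability by 50%.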

[4] = test system: Vesicular stomatitis virus; experiment: Antiviral activity against VSV Indiana lab infected in african green monkey Vero cells after 2 days by plaque reduction assay; format: functional, organism-based
Coxsackievirus B2 = experiment: Antiviral activity against Human coxsackievirus B2 Ohio-1 infected in african green monkey Vero cells after 3 days by plaque reduction assay; format: functional, organism-based, Coxsackievirus B2 (strain Ohio-1)
In short: (§2)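 Plaque reduction assay. Vero 76 cells at 2 × 10^5/well, grown overnight to confluence in D-MEM with 10% FBS. Infected 2 h with 50–100 PFU/well, unadsorbed virus removed. Overlay of D-MEM with 1% inactivated FBS and 0.75% methylcellulose, with or without serial compound dilutions. Incubated at 37 °C for 3 days (HSV-1 KOS, CVB-2 Ohio-1) or 5 days (RSV A2). Fixed and stained with crystal violet in 50% ethanol; plaques counted; EC50 by linear regression.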

[5] = Cytotoxicity against MDBK cells after 48 to 96 hrs by MTT assay; format: cell-based, Bos taurus; details: cattle; in short: as §1
Yellow fever virus = experiment: Antiviral activity against Yellow fever virus 17D infected in BHK cells assessed as protection from virus-induced cytopathogenicity after 3 to 4 days by MTT method; format: functional, organism-based
MT4 = experiment: (§3) Cytotoxicity against human MT4 cells after 96 hrs by MTT assay; format: cell-based; details: mt4, 96 h, 96 h
In short: (§4)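 Exponentially growing MT-4 cells at 1 × 10^5 cells/mL in RPMI-1640 with 10% FCS, exposed to serial compound dilutions at 37 °C, 5% CO2. Viability by MTT after 96 h; CC50 is the concentration reducing viability of mock-infected cells by 50%.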

[6] = test system: Human immunodeficiency virus 1; experiment: Antiviral activity against HIV1 3B infected in human MT4 cells assessed as protection from virus-induced cytopathogenicity after 4 days by MTT method; format: functional, organism-based
In short: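 MT-4 cells, 1 × 10^4/well in RPMI with or without serial compound dilutions, infected with HIV-1 IIIB, 100 CCID50 (m.o.i. 0.01). Protection from virus-induced cytopathogenicity read by MTT.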

[7] = test system: Respiratory syncytial virus; experiment: Antiviral activity against RSV A2 infected in african green monkey Vero cells after 5 days by plaque reduction assay; format: functional, organism-based; details: human respiratory syncytial virus, A2, Vero, 120 h; in short: as §2
[8] = Selectivity index, ratio of CC50 for human MT4 cells to EC50 for Vaccinia virus Elstree-Lister; format: toxicity, cell-based; details: read-out: Ratio CC50/EC50
Human alphaherpesvirus 1 = experiment: Antiviral activity against HSV1 KOS infected in african green monkey Vero cells after 3 days by plaque reduction assay; format: functional, organism-based; details: Human alphaherpesvirus 1, KOS, 72 h; in short: as §2
Poliovirus 1 = experiment: Antiviral activity against Polio virus type1 Sabin strain Chat infected in african green monkey Vero cells after 2 days by plaque reduction assay; format: functional, organism-based, Human poliovirus 1 strain Sabin; details: Enterovirus C, 48 h
Vaccinia virus = experiment: Antiviral activity against Vaccinia virus Elstree-Lister infected in african green monkey Vero cells after 3 days by plaque reduction assay; format: functional, organism-based; details: Orthopoxvirus vaccinia, 72 h
[9] = Selectivity index, ratio of CC50 for african green monkey Vero cells to EC50 for Vaccinia virus Elstree-Lister; format: toxicity, cell-based; details: read-out: Ratio CC50/EC50
[10] = as §3; format: cell-based; details: MT4 cells; in short: as §4

SMILES	EC50 ([1]; mdbk) [µM]	CC50 [2] [µM]	CC50 [3] [µM]	Activity [4]	EC50 (Coxsackievirus B2; vero) [µM]	CC50 ([5]; mdbk) [µM]	EC50 (Yellow fever virus) [µM]	CC50 (MT4) [µM]	Activity [6]	EC50 ([1]; Bovine viral diarrhea virus isolates and strains, MDBK) [µM]	EC50 [7] [µM]	selectivity ratio [8]	EC50 (Human alphaherpesvirus 1) [µM]	EC50 (Poliovirus 1) [µM]	EC50 (Vaccinia virus) [µM]	EC50 (Coxsackievirus B2; Enterovirus B, Vero, 72 h) [µM]	selectivity ratio [9]	CC50 ([5]; MDBK cells) [µM]	CC50 at 96 h [10] [µM]
O=C(CN1CCOCC1)Nc1ccc(-c2nc3cc(Cl)c(Cl)cc3[nH]2)cc1	> 100	> 100	> 100	inactive	> 100	> 100	> 100	> 100	inactive	–	–	–	–	–	–	–	–	–	–
O=[N+]([O-])c1ccc(-c2nc3cc(Cl)c(Cl)cc3[nH]2)cc1	–	≥ 100	> 100	inactive	–	–	> 100	–	inactive	> 56	> 100	170	> 100	> 100	0.1	> 100	≥ 1000	56	17
